{"source": "paper PMC11847389", "about": "(BMC Chemistry, 2025)", "key": {"[1]": {"tested_on": "CYP3A4, UGT1A8 and UGT1A9", "details": "ref package insert of JAYPIRCA; cited from earlier work"}, "[2]": {"tested_on": "patients with covalent BTKi-pretreated CLL", "details": "cited from earlier work"}, "mutant BTK C481T": {"tested_on": "mutant BTK C481T", "details": "cited from earlier work"}, "CLL/SLL patients": {"tested_on": "CLL/SLL patients", "details": "323 patients; cited from earlier work"}, "[3]": {"details": "in vitro, independent of concentration; ref package insert of JAYPIRCA; cited from earlier work"}, "[4]": {"details": "ref package insert of JAYPIRCA, cited from earlier work"}, "[5]": {"test": "Pharmacokinetic study of pirtobrutinib in rats", "format": "in vivo, Sprague–Dawley rats", "how_it_was_run": "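Six male Sprague–Dawley rats (8 weeks, 230 g ± 10 g), fasted 12 h, got a single intragastric 10 mg·kg-1 suspension in 0.5% CMC-Na. Ophthalmic-vein blood (200 µL, EDTA-K2) was drawn pre-dose and at 0.25–48 h; plasma was frozen at -80 °C. Plasma underwent cold-methanol protein precipitation with IS, then C18 UHPLC-MS/MS (0.5–500 ng/mL calibration). Parameters came from non-compartmental analysis.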"}, "mutant BTK C481S": {"tested_on": "mutant BTK C481S", "details": "cited from earlier work"}, "[6]": {"test": "Stability of pirtobrutinib in rat plasma under different storage conditions", "format": "in vitro ADME", "details": "for Stability RE %: n = 6", "how_it_was_run": "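Blank rat plasma was spiked 1:10 with working solution to make QCs of 1, 25 and 400 ng/mL, six replicates each. These were held at room temperature 4 h, in the autosampler at 4 °C 24 h, through three freeze-thaw cycles, or at -80 °C 30 days. Samples then underwent cold-methanol protein precipitation with IS and UHPLC-MS/MS; RSD% and RE% were reported.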"}, "mutant BTK C481R": {"tested_on": "mutant BTK C481R", "details": "cited from earlier work"}, "[7]": {"details": "cited from earlier work"}, "[8]": {"details": "male, Sprague-Dawley, rat, plasma, po, 10 mg/kg"}}, "data": [{"smiles": "COc1ccc(F)cc1C(=O)NCc1ccc(-c2nn([C@@H](C)C(F)(F)F)c(N)c2C(N)=O)cc1", "note": "[Pirtobrutinib]", "values": [{"measurement": "metabolism in vitro", "setting": "[1]", "result": "primarily metabolized by CYP3A4 and direct glucuronidation by UGT1A8 and UGT1A9"}, {"measurement": "ORR versus venetoclax monotherapy", "setting": "[2]", "result": "significantly higher"}, {"measurement": "inhibition of autophosphorylation of Y223", "setting": "mutant BTK C481T", "result": "can inhibit"}, {"measurement": "dose-limiting toxicities", "setting": "CLL/SLL patients", "result": "no dose-limiting toxicities"}, {"measurement": "patients discontinuing medication due to treatment-related AEs", "setting": "CLL/SLL patients", "result": 1, "unit": "%"}, {"measurement": "human protein binding", "setting": "[3]", "result": 96, "unit": "%"}, {"measurement": "mean apparent clearance", "setting": "[4]; (37.2%) printed as spread", "result": 2.05, "unit": "L/h"}, {"measurement": "median time to reach peak plasma concentration (tmax)", "setting": "[4]; range 0.833 to 4.15 h", "result": "approximately 2 h"}, {"measurement": "effective half-life", "setting": "[4]", "result": "approximately 19 h"}, {"measurement": "absolute bioavailability", "setting": "[4]; single oral 200 mg dose, range 75.9–90.9%", "result": 85.5, "unit": "%"}, {"measurement": "plasma concentration at last sampling timepoint", "setting": "[5]; 48 h after intragastric 10 mg·kg−1, LLOQ 0.5 ng/ml", "result": "below the LLOQ"}, {"measurement": "concentration at 0.25 h", "setting": "[5]; male, Sprague-Dawley, rat, plasma, oral, 10 mg·kg−1", "result": 140, "unit": "ng/mL"}, {"measurement": "AUC(0-inf)", "setting": "[5]; [8]", "result": "2350 ± 582", "unit": "ng·h/mL"}, {"measurement": "AUC(0-t)", "setting": "[5]; [8]", "result": "2340 ± 578", "unit": "ng·h/mL"}, {"measurement": "Cmax", "setting": "[5]; [8]", "result": "344 ± 56.6", "unit": "ng/mL"}, {"measurement": "MRT inf", "setting": "[5]; [8]", "result": "5.15 ± 0.94", "unit": "h"}, {"measurement": "MRT last", "setting": "[5]; [8]", "result": "5.05 ± 0.923", "unit": "h"}, {"measurement": "Tmax", "setting": "[5]; [8]", "result": "1.08 ± 0.736", "unit": "h"}, {"measurement": "half-life", "setting": "[5]; [8]", "result": "2.95 ± 0.121", "unit": "h"}, {"measurement": "inhibition of autophosphorylation of Y223", "setting": "mutant BTK C481S", "result": "can inhibit"}, {"measurement": "Stability RE %", "setting": "[6]; 1.0 ng/mL, autosampler 4 ℃, 24 h after preparation", "result": -6.9, "unit": "%"}, {"measurement": "Stability RE %", "setting": "[6]; 25 ng/mL, autosampler 4 ℃, 24 h after preparation", "result": -9.4, "unit": "%"}, {"measurement": "Stability RE %", "setting": "[6]; 400 ng/mL, autosampler 4 ℃, 24 h after preparation", "result": -11.7, "unit": "%"}, {"measurement": "Stability RE% value, three QC samples", "setting": "[6]; all four storage conditions, absolute (±) value", "result": "< 11.7", "unit": "%"}, {"measurement": "Stability RE %", "setting": "[6]; rat plasma, 1.0 ng/mL, -80 ℃, 30 days", "result": -1.8, "unit": "%"}, {"measurement": "Stability RE %", "setting": "[6]; rat plasma, 1.0 ng/mL, room temperature, 4 h", "result": 0, "unit": "%"}, {"measurement": "Stability RE %", "setting": "[6]; rat plasma, 1.0 ng/mL, three freeze-thaw", "result": -3.7, "unit": "%"}, {"measurement": "Stability RE %", "setting": "[6]; rat plasma, 25 ng/mL, -80 ℃, 30 days", "result": 9.4, "unit": "%"}, {"measurement": "Stability RE %", "setting": "[6]; rat plasma, 25 ng/mL, room temperature, 4 h", "result": 1.7, "unit": "%"}, {"measurement": "Stability RE %", "setting": "[6]; rat plasma, 400 ng/mL, three freeze-thaw", "result": 6.0, "unit": "%"}, {"measurement": "Stability in plasma", "setting": "[6]; several storage and handling conditions", "result": "stable"}, {"measurement": "inhibition of autophosphorylation of Y223", "setting": "mutant BTK C481R", "result": "can inhibit"}, {"measurement": "permeability in vitro", "setting": "[7]", "result": "high"}]}]}
